ChEMBL document CHEMBL4251608, “Emimycin and its nucleoside derivatives: Synthesis and antiviral activity” (Eur J Med Chem, 2018)
Activity calls are given as the source filed them. The calls are words filed in the database; no cut-off is given here.

Assays:
[1] = tested on: Respiratory syncytial virus; assay: Antiviral activity against RSV infected in human HeLa cells at 100 uM; assay type: functional, organism-based
[2] = Cytotoxicity against MDCK cells assessed as reduction in cell viability by MTS assay; assay type: cell-based, Canis lupus familiaris; conditions: dog
[3] = Cytotoxicity against MDCK cells assessed as alteration in cell morphology by microscopic method; assay type: cell-based, Canis lupus familiaris; conditions: dog
Procedure, shortened: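 MDCK cells exposed to compounds (up to 100 µM) and examined microscopically. MCC taken as the minimum concentration causing a detectable alteration of normal cell morphology.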

[4] = tested on: Influenza B virus; assay: Antiviral activity against Influenza B virus B/Ned/537/05 infected in MDCK cells assessed as reduction in virus-induced cytopathic effect by MTS assay; assay type: functional, organism-based; conditions: B/Ned/537/05, MDCK
[5] = tested on: Escherichia coli; assay: Antibacterial activity against Escherichia coli; assay type: functional, organism-based
[6] = tested on: Enterococcus faecium; assay: Antibacterial activity against Streptococcus faecium; assay type: functional, organism-based
[7] = tested on: H3N2 subtype; assay: Antiviral activity against Influenza A virus A/HK/7/87(H3N2) infected in MDCK cells assessed as reduction in virus-induced cytopathic effect by MTS assay; assay type: functional, organism-based; conditions: A/Hong Kong/7/1987(H3N2)
[8] = tested on: HeLa; assay: Cytotoxicity against human HeLa cells at 100 uM; assay type: cell-based
[9] = tested on: Influenza A virus; assay: Antiviral activity against Influenza A virus A/Ned/378/05(H1N1) infected in MDCK cells assessed as reduction in virus-induced cytopathic effect by MTS assay; assay type: functional, organism-based
[10] = tested on: Human alphaherpesvirus 1; assay: Antiviral activity against acyclovir-resistant HSV1 KOS harboring TK- mutant infected in HEL cells assessed as reduction in virus-induced cytopathic effect after 2 to 3 days; assay type: functional, organism-based; conditions: Human alphaherpesvirus 1, KOS
Procedure, shortened: (§1)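 Confluent HEL fibroblasts were infected with 100 CCID50 of HSV. After 2 h adsorption the virus was removed and cells were incubated with varying compound concentrations. Virus-induced cytopathicity was scored 2-3 days post-infection. […] Data are the mean of two independent experiments.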

[11] = tested on: Human betaherpesvirus 5; assay: Antiviral activity against HCMV Davis infected in HEL cells assessed as reduction in virus-induced cytopathic effect after 6 to 7 days; assay type: functional, organism-based; conditions: Human betaherpesvirus 5, Davis
Procedure, shortened: (§2)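 Confluent HEL fibroblasts were inoculated with 100 CCID50 of HCMV. After 2 h adsorption the inoculum was removed and cells were incubated with varying compound concentrations. Viral cytopathicity was recorded 6-7 days post-infection. […] Data are the mean of two independent experiments.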

[12] = Cytotoxicity against HEL cells assessed as reduction in cell viability after 3 days by coulter counting method; assay type: cell-based; conditions: human
Procedure, shortened: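 HEL fibroblasts seeded at 5 x 10^3 cells/well, left to proliferate 24 h, then given medium with varying compound concentrations. After 3 days at 37 °C, cells counted with a Coulter counter.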

[13] = tested on: Human alphaherpesvirus 3; assay: Antiviral activity against TK-positive VZV Oka infected in HEL cells assessed as reduction in plaque formation after 5 days; assay type: functional, organism-based; conditions: Human alphaherpesvirus 3, strain Oka vaccine, 120 h
[14] = tested on: Human alphaherpesvirus 2; assay: Antiviral activity against HSV2 strain G infected in HEL cells assessed as reduction in virus-induced cytopathic effect after 2 to 3 days; assay type: functional, organism-based; conditions: Human alphaherpesvirus 2, strain G; procedure, shortened: as §1
[15] = tested on: Human betaherpesvirus 5; assay: Antiviral activity against HCMV AD169 infected in HEL cells assessed as reduction in virus-induced cytopathic effect after 6 to 7 days; assay type: functional, organism-based; conditions: Human betaherpesvirus 5, AD169, HEL; procedure, shortened: as §2
[16] = tested on: Human alphaherpesvirus 3; assay: Antiviral activity against TK-defecient VZV 07-1 infected in HEL cells assessed as reduction in plaque formation after 5 days; assay type: functional, organism-based; conditions: Human alphaherpesvirus 3, 07-1, HEL, 120 h
[17] = tested on: Human alphaherpesvirus 1; assay: Antiviral activity against HSV1 KOS infected in HEL cells assessed as reduction in virus-induced cytopathic effect after 2 to 3 days; assay type: functional, organism-based; conditions: Human alphaherpesvirus 1, KOS; procedure, shortened: as §1
[18] = Ratio of EC50 for TK-defecient VZV 07-1 infected in HEL cells to EC50 for TK-positive VZV Oka infected in HEL cells; assay type: functional
Procedure, shortened: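 Confluent HEL fibroblasts were inoculated with 20 PFU of VZV, either TK− strain 07−1 or Oka. After 2 h adsorption the inoculum was removed and compound was added at varying concentrations. […] The ratio is the TK− EC50 over the Oka EC50.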

[19] = Selectivity index, ratio of CC50 for HEL cells to EC50 for HSV1 KOS infected in HEL cells; assay type: toxicity, cell-based; conditions: human, read-out: Ratio CC50/EC50
Procedure, shortened: (§3)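 SI = CC50/EC50, with both values from HEL fibroblasts. For the antiviral part, confluent cultures were inoculated with 100 CCID50 (HSV) or 20 PFU (VZV Oka). After 2 h adsorption the inoculum was removed and compounds added. Cytopathicity was scored at 2-3 days (HSV) and plaques at 5 days (VZV). CC50 came from Coulter counting of cell growth after 3 days.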

[20] = Cytotoxicity against HEL cells assessed as alteration in cell morphology after 3 days by microscopic method; assay type: cell-based; conditions: human
Procedure, shortened: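 HEL cells were treated with test compounds. MCC is the minimum concentration causing a microscopically detectable alteration of cell morphology. Data are the mean of two independent experiments.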

[21] = Selectivity index, ratio of CC50 for HEL cells to EC50 for TK-positive VZV Oka infected in HEL cells; assay type: toxicity, cell-based; conditions: human, read-out: Ratio CC50/EC50; procedure, shortened: as §3
[22] = tested on: Human alphaherpesvirus 1; assay: Ratio of EC50 for acyclovir-resistant HSV1 KOS harboring TK- mutant infected in HEL cells to EC50 for HSV1 KOS infected in HEL cells; assay type: functional
Procedure, shortened: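 HEL fibroblasts were infected with 100 CCID50 of TK− ACV-resistant HSV-1 KOS or wild-type KOS, with 2 h adsorption, then incubated with varying compound concentrations. Cytopathicity was read at 2-3 days to give EC50 values. The ratio is TK− EC50 divided by wild-type EC50.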

[23] = Selectivity index, ratio of CC50 for HEL cells to EC50 for HSV2 strain G infected in HEL cells; assay type: toxicity, cell-based; conditions: human, read-out: Ratio CC50/EC50; procedure, shortened: as §3

SMILES | Activity [1] | CC50 [2] | MCC [3] | EC50 [4] | EC50 [7] | Activity [8] | EC50 [9] | EC50 [10] | EC50 [11] | CC50 at 72 h [12] | EC50 [13] | EC50 [14] | EC50 [15] | EC50 [16] | EC50 [17] | further results
O=c1c[n+]([O-])cc[nH]1 | inactive | > 100 µM | > 100 µM | > 100 µM | > 100 µM | Non-Toxic | > 100 µM | – | – | – | – | – | – | – | – | EC50 [5]: 10 µM; EC50 [6]: 8 µM
Cc1cn([C@H]2O[C@H](CO)[C@@H](O)[C@H]2O)c(=O)c[n+]1[O-] | inactive | > 100 µM | > 100 µM | > 100 µM | > 100 µM | Non-Toxic | > 100 µM | – | – | – | – | – | – | – | – | –
CCc1cn([C@H]2C[C@H](O)[C@@H](CO)O2)c(=O)c[n+]1[O-] | – | – | – | – | – | – | – | > 390 µM | > 78 µM | > 390 µM | 7.77 µM | 145 µM | > 78 µM | 138 µM | 8.55 µM | –
O=c1c[n+]([O-])ccn1[C@@H]1C[C@H](O)[C@@H](CO)O1 | – | – | – | – | – | – | – | > 438 µM | > 438 µM | > 438 µM | 438 µM | > 438 µM | > 87 µM | > 438 µM | > 438 µM | –
CCc1cn([C@H]2O[C@H](CO)[C@@H](O)[C@H]2O)c(=O)c[n+]1[O-] | inactive | > 100 µM | > 100 µM | > 100 µM | > 100 µM | Non-Toxic | > 100 µM | – | – | – | – | – | – | – | – | –
CCc1cn([C@@H]2C[C@H](O)[C@@H](CO)O2)c(=O)c[n+]1[O-] | – | – | – | – | – | – | – | > 390 µM | > 78 µM | > 390 µM | 142 µM | 204 µM | > 78 µM | 174 µM | 174 µM | –
O=c1c[n+]([O-])ccn1[C@H]1O[C@H](CO)[C@@H](O)[C@H]1O | inactive | > 100 µM | > 100 µM | > 100 µM | > 100 µM | Non-Toxic | > 100 µM | – | – | – | – | – | – | – | – | –
Cc1cn([C@H]2C[C@H](O)[C@@H](CO)O2)c(=O)c[n+]1[O-] | – | – | – | – | – | – | – | 59.4 µM | > 412 µM | > 412 µM | 0.99 µM | 17.5 µM | > 412 µM | 6.91 µM | 1.79 µM | Ratio EC50 [18]: 7; selectivity ratio [19]: 230; MCC at 72 h [20]: 169 µM; selectivity ratio [21]: > 416; Ratio EC50 [22]: 30; selectivity ratio [23]: 24
CCc1c[nH]c(=O)c[n+]1[O-] | inactive | > 100 µM | > 100 µM | > 100 µM | > 100 µM | Non-Toxic | > 100 µM | – | – | – | – | – | – | – | – | –
Cc1c[nH]c(=O)c[n+]1[O-] | inactive | > 100 µM | > 100 µM | > 100 µM | > 100 µM | Non-Toxic | > 100 µM | – | – | – | – | – | – | – | – | –
Nc1nc2c(ncn2COCCO)c(=O)[nH]1 [ACYCLOVIR] | – | – | – | – | – | – | – | 88.8 µM | – | > 444 µM | – | – | – | – | 0.38 µM | MCC at 72 h [20]: > 444 µM
O=c1[nH]c(=O)n([C@H]2C[C@H](O)[C@@H](CO)O2)cc1/C=C/Br [BRIVUDINE] | – | – | – | – | – | – | – | 20.1 µM | – | > 300 µM | 0.035 µM | – | – | 6.66 µM | 0.068 µM | MCC at 72 h [20]: > 300 µM
O=c1c[n+]([O-])ccn1[C@H]1C[C@H](O)[C@@H](CO)O1 | – | – | – | – | – | – | – | > 438 µM | > 438 µM | > 438 µM | > 438 µM | > 438 µM | > 438 µM | > 438 µM | > 438 µM | –
O=c1c[n+]([O-])ccn1[C@@H]1O[C@H](CO)[C@@H](O)[C@H]1O | inactive | > 100 µM | > 100 µM | > 100 µM | > 100 µM | Non-Toxic | > 100 µM | – | – | – | – | – | – | – | – | –
CCc1cn([C@@H]2O[C@H](CO)[C@@H](O)[C@H]2O)c(=O)c[n+]1[O-] | inactive | > 100 µM | > 100 µM | > 100 µM | > 100 µM | Non-Toxic | > 100 µM | – | – | – | – | – | – | – | – | –
Nc1ccn(C[C@@H](CO)OCP(=O)(O)O)c(=O)n1 [CIDOFOVIR] | – | – | – | – | – | – | – | 1.56 µM | 1.58 µM | > 358 µM | – | 1.97 µM | 1.04 µM | – | 2.81 µM | MCC at 72 h [20]: > 358 µM
Cc1cn([C@@H]2C[C@H](O)[C@@H](CO)O2)c(=O)c[n+]1[O-] | – | – | – | – | – | – | – | > 412 µM | > 412 µM | > 412 µM | 328 µM | > 412 µM | > 82 µM | > 412 µM | > 412 µM | –
Cc1cn([C@@H]2O[C@H](CO)[C@@H](O)[C@H]2O)c(=O)c[n+]1[O-] | inactive | > 100 µM | > 100 µM | > 100 µM | > 100 µM | Non-Toxic | > 100 µM | – | – | – | – | – | – | – | – | –
